High-throughput results deposited in PubChem BioAssay by Broad Institute.
Sampled rows, rich in hits. Any-hit rate of the full collection: about 1.2%.
Glyco luc inh: blocks N-linked glycosylation in D54 reporter cells. D54 ERlucT glycosylation luciferase reporter, 24 h; percent of 100 nM tunicamycin response. reporter increase, % at 12.5 µM. actives 0.23% (n = 360,000);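 active = mean luciferase reporter signal, scaled so untreated is 0 and the glycosylation-blocking control 100, at or above a set limit in every replicate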;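 also: luciferase carries N-glycosylation sites so blocking glycosylation raises the light; 0% = median of neutral control wells and 100% = median of 100 nM tunicamycin wells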
RAD52 inh: RAD52 (human) annealing inhibition | P43351 | recombinant RAD52 DNA annealing, FRET fluorescence | inhibition, % at 18.7 µM | actives 0.46% (n = 360,000);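 active = every replicate showing at least 50% inhibition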
FN deposit inh: fibronectin deposition inhibition; AH1F fibroblasts, Alexa488-fibronectin deposition fluorescence, overnight; inhibition, % at 12.6 µM; actives 0.086% (n = 350,000); AID 743247;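 active = mean inhibition across replicates of 30% or more, regardless of how many single replicates reach that level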;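 also: positive control wells lacked labelled fibronectin entirely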
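Measured by – fluorescence 485/525 nm · System – AH1F fibroblast monolayer, labelled fibronectin deposition · Amount – 10000 cells per well · Buffer or medium – serum-reduced DMEM (2% serum) · Doses – single dose, pinned · Also added – fluorescent fibronectin at 24 nM final · Schedule – 1 h cell attachment, overnight exposure to compound and label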
NSD2 HMT inh: NSD2 (human) methyltransferase inhibition. O96028. NSD2 peptide methylation, AlphaScreen, 120 min. inhibition, % at 12.5 µM. actives 0.54% (n = 310,000). AID 743445; in the data active = inhibition above about 50%
RAD54 branch: RAD54 (human) branch migration inhibition | Q92698 | RAD54 Holliday junction branch migration, FAM/BHQ fluorescence | inhibition, % at 10.4 µM | actives 0.14% (n = 360,000) | AID 602329;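 active = mean normalized replicate activity at least 40 and at least half of replicates scoring 40 or more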;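 also: 0% = median of neutral control wells and 100% = median of positive control wells; inhibitors cause a drop in the FAM fluorescence signal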
MLL AF4-AF9 inh: inhibitors of human MLL-AF4/AF9 interaction; AID 651704; P42568; AlphaScreen, biotin-AF4 peptide binding to FLAG-AF9; actives 0.47% (n = 350,000); inhibition, % at 10 µM;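 active = every replicate reaching a set inhibition limit, whatever the replicate mean, cut at about 25% in these data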;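 also: 0% = plate neutral control median and 100% = total signal loss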
Target sequence (P42568 whole entry, looked up): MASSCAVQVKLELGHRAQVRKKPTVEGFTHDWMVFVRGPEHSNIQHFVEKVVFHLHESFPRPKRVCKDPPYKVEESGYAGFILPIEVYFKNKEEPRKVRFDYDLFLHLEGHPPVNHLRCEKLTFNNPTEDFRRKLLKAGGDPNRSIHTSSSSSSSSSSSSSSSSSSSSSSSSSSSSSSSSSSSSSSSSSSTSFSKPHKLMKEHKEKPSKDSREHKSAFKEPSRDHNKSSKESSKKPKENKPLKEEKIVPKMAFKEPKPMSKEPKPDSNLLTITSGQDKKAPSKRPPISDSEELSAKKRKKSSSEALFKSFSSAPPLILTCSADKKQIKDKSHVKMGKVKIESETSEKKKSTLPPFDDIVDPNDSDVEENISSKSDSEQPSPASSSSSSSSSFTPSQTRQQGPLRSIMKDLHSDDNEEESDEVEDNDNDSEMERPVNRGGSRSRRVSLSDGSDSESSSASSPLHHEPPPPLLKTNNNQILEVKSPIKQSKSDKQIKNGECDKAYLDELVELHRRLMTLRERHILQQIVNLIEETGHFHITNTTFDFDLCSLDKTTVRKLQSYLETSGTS
* hit, by the source's call; · = no result shown.

SMILES	Glyco luc inh	RAD52 inh	FN deposit inh	NSD2 HMT inh	RAD54 branch	MLL AF4-AF9 inh
O=C(c1cccnc1)N1C[C@H]2[C@@H](c3ccccc31)[C@H](CO)N2CC1CCCC1	·	-2	32*	·	0	-3
COc1ccc(NC(=O)N(C)C[C@@H]2Oc3ccc(NC(=O)C4CCCCC4)cc3C(=O)N([C@H](C)CO)C[C@H]2C)cc1	·	19	·	·	2	-3
COc1ccc(-c2csc(N(CCCN(C)C)C(=O)c3ccccc3C)n2)cc1	-9	48	2	17	11	31*
COC(=O)c1ccc2c(=O)n(Cc3ccco3)c(SCC(=O)Nc3cc(C)on3)nc2c1	62*	-23	17	·	·	-1
CCOCCCn1c(=N)c(S(=O)(=O)c2ccccc2)cc2c(=O)n3cc(C)ccc3nc21	5	-108	5	0	-1	26*
CNC(=O)C[C@@H]1CC[C@@H]2[C@H](COC[C@H](O)CN2C(=O)Nc2cccc(OC)c2)O1	·	17	-7	·	3	0
C[C@@H]1CN([C@@H](C)CO)C(=O)Cc2cc(NS(=O)(=O)c3ccc(Cl)cc3)ccc2O[C@@H]1CN(C)C(=O)Nc1ccc(F)cc1	·	3	1	·	-6	1
CCOC(=O)c1c(C)oc2c1c(C=NC1CCS(=O)(=O)C1)c(O)c1ccccc12 (centres undefined)	3	·	7	88*	-16	·
C[C@@H]1CN([C@H](C)CO)S(=O)(=O)c2ccc(-c3ccccc3F)cc2O[C@H]1CN(C)C(=O)C1CC1	·	7	·	·	-7	2
O=C(CN1CCCC(O)C1)N1c2ccccc2Sc2ccc(C(F)(F)F)cc21 (centres undefined)	2	·	·	·	-2	·
COc1ccc(C(CNC(=O)COc2cc(C)ccc2Cl)N2CCCCC2)cc1 (centres undefined)	-1	8	·	-4	·	1
CN1[C@H](C(=O)NCCN2CCCC2)[C@@H](CO)[C@@H]2Cn3c(ccc(/C=C/c4ccccc4)c3=O)[C@@H]21	·	15	·	·	·	4
CCOc1ccccc1NC(=O)N1CCCC1C(=O)NCc1cccs1 (centres undefined)	0	-4	-2	-9	-5	-4
CCC(=O)N(C1=C(NC(C)C)C(=O)c2ccccc2C1=O)C(C)C	7	-12	-1	70*	4	-5
O=C(C[C@@H]1C[C@H]2c3cc(NC(=O)C4CCOCC4)ccc3O[C@H]2[C@H](CO)O1)NCCc1ccccc1	·	-2	6	·	-18	-1
CSc1ccccc1NC(=O)CN(C)C(=O)COc1cccc2cccnc12	1	1	1	·	-10	0
CCOc1cccc(/C=C/C(=O)O)c1	1	-1	-2	-2	-1	47*
COc1ccc(/C=C/C(=O)c2ccc([N+](=O)[O-])o2)cc1OC	·	-15	35*	·	·	3
Clc1ccc(OCCN2CCCCC2)cc1Cl	2	·	·	2	-4	·
C[C@@H]1CN([C@@H](C)CO)C(=O)c2c(c3ccccc3n2C)-c2ccccc2CO[C@H]1CN(C)Cc1ccccc1	·	·	-2	·	·	·
COc1cccc(C(=O)N2C[C@H]3[C@@H](c4ccccc42)[C@H](CO)N3C(C)=O)c1	·	-5	·	·	0	-1
Cc1ccc(S(=O)(=O)Nc2ccc3c(c2)C(=O)N([C@H](C)CO)C[C@H](C)[C@H](CN(C)CC2CCCCC2)OCCCC[C@@H](C)O3)cc1	·	55*	·	·	-5	1
Cc1ccc2nc3c(cc(C(N)=S)c(=N)n3CCCOC(C)C)c(=O)n2c1	37*	-226	·	17	15	-1
CSc1ccccc1NC(=O)CN1c2ccccc2CC1C (centres undefined)	-3	-25	-8	-1	·	51*
O=C(Nc1ccc2c(c1)OCO2)N1C[C@@H]2N[C@H](C1)C2c1ccc(-c2ccccc2)cc1 (some centres undefined)	·	68*	2	·	·	31*
O=C(O)CCCCC1SCC2NC(=O)NC21 (centres undefined)	0	-2	·	·	1	70*
C[C@@H]1CN([C@@H](C)CO)C(=O)CCCn2cc(nn2)CO[C@@H]1CN(C)C(=O)Nc1cccc(F)c1	·	·	-1	·	·	·
O=C(C[C@H]1CC[C@@H]2[C@H](COC[C@H](O)CN2C(=O)Nc2ccc(Cl)c(Cl)c2)O1)NCc1ccc(Cl)c(Cl)c1	·	-5	-5	·	-5	0
